# ERa coact inh: blocks coactivator binding to human estrogen receptor alpha. hit rate 1.7% among 86,000. P03372. inhibition, % at 25.6 µM. TR-FRET ER-alpha LBD / SRC-1 peptide, estradiol-bound. AID 629; in the data active = inhibition above about 50%
# SF1 activator: activators of human nuclear receptor SF-1. activation, % at 10 µM. hit rate 1.9% among 65,000. CHO-K1 Gal4-SF-1 LBD luciferase reporter; % increase over DMSO SF-1-specific signal. Q13285. AID 522;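 active = activation above the mean activation of all tested compounds plus 3 SD, cut at about 50% in these data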
#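 System: CHO-K1 cells with Gal4–hSF-1 LBD chimera plus Gal4-driven luciferase; quantity: 4,000 CHO-K1 cells per well; compound: one dose, 10 µM compound, 1% DMSO; times: 20 h compound treatment, 37 °C; measured by: SteadyLite luciferase luminescence; read-out: percent activation versus DMSO; benchmarks: DMSO and mock-transfected background; replicates: one test per compound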
# RORA act: RORA (human) activation; P35398; CHO-K1 Gal4-RORA LBD luciferase reporter, luminescence; percent increase over mock-subtracted basal signal; activation, % at 10 µM; hit rate 1.5% among 65,000; AID 560;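 active = activation above the mean of all tested compounds plus 3 SD, cut at about 49% in these data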
# Target sequence (P35398 whole entry, looked up, the tested form may be a part): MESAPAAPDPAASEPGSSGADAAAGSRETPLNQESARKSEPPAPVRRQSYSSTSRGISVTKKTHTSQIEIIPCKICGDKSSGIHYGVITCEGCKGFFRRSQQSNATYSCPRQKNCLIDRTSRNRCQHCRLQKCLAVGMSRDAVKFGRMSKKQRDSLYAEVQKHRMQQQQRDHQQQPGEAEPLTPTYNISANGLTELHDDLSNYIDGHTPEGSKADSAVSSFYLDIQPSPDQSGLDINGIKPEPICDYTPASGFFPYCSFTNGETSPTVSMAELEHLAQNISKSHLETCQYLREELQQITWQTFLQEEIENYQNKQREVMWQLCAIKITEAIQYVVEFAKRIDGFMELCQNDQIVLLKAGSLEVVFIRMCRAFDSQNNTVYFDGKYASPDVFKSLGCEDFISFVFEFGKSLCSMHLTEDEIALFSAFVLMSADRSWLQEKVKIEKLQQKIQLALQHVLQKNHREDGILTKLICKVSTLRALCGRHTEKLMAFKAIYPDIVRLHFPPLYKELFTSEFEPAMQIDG
# Pyk2 oligo antag: antagonists of human Pyk2 oligomerization; Q14289; Q293 cells, Pyk2 FERM NanoBiT luminescence; stronger effect = lower value; z-score (the deposit names both 25 µM and 10 µM); hit rate 0.83% among 99,000;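 active = Z-score of -3 or lower, scaled per plate to the spread of control and sample wells; inactive = z-score above -3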;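 note: negative z-score means lost luminescence so less FERM oligomerization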
# ERa SRC1 pot: enhances coactivator binding to human estrogen receptor alpha | coactivator binding (% of control), % at 25.6 µM | TR-FRET ERalpha-LBD/SRC-Cy5 coactivator binding, 2 h; 100 = basal binding, no effect | AID 639 | hit rate 1.3% among 86,000; in the data active = activity above about 200%;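 note: binding measured in presence of low estradiol as agonist stimulus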
# ERb SRC1 inh: ER-beta (human) coactivator binding inhibition; Q92731; TR-FRET ER-beta LBD / SRC1-Cy5 peptide binding; receptor agonist-loaded with 1 µM estradiol; inhibition, % at 25.6 µM; hit rate 1.3% among 86,000;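 active = compounds whose percent inhibition of the receptor-coactivator binding signal exceeds about 50% in the single-dose screen, limit read from the data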
# Numbers stand for hits; i = inactive; nt = no result shown; [ ] = dose if it differs, or a comment. Only some compounds are listed: those with a hit (about 4.8% of all), similar ones and a draw of the others.
SMILES,ERa coact inh,SF1 activator,RORA act,Pyk2 oligo antag,ERa SRC1 pot,ERb SRC1 inh
COC(=O)CSc1nnc(CNc2ccc(Cl)cc2)n1-c1ccccc1,i,nt,nt,i,i,i
Cc1ccc(S(=O)(=O)Cn2nnnc2C(c2ccc(F)cc2)N2CCC(C(N)=O)CC2)cc1 (configuration not stated),i,i,i,i,i,i
COC(=O)c1nn(-c2ccccc2)c(Sc2ccc(Cl)cc2)c1/C=N/O,nt,nt,nt,i,nt,nt
CCCn1c(=N)n(CCOCCOCCn2c(=N)n(CCC)c3ccccc32)c2ccccc21,i,nt,nt,nt,i,i
NC(=O)Cn1c2[n+](c3ccccc31)CC(O)CS2 (configuration not stated),nt,nt,nt,i,nt,nt
Cn1c(=O)c2c(nc(SCC(=O)NCc3ccc4c(c3)OCO4)n2Cc2ccc(Cl)cc2)n(C)c1=O,85[fluorescence artefact?],nt,nt,i,i,54[fluorescence artefact?]
COc1ccc(-c2noc(-c3ccccc3Cl)n2)cc1OC,i,i,82,i,i,i
CCCCn1c(SCC(=O)NC(=O)NCc2ccco2)nc2cc(S(N)(=O)=O)ccc21,57.6[fluorescence artefact?],i,i,i,i,i
CCCCSc1cnn(-c2ccccc2)c(=O)c1SCCCC,i,nt,nt,i,202,i
COC(=O)c1c(NC(C)=O)sc2c1CCCC2,i,i,i,i,i,i
COc1cccc(C(c2nnnn2CCc2ccccc2)N2CCN(c3ccccc3)CC2)c1OC (configuration not stated),i,i,i,-3.27,i,i
COc1cccc(C(=O)NC2CC3CCCC(C2)N3CC(=O)Nc2ccccc2)c1 (configuration not stated),97[fluorescence artefact?],i,i,i,i,99[fluorescence artefact?]
C=CCn1c(SCCCC)nc(O)cc1=O,i,i,i,nt,i,i
Cc1ccc(C(=O)Nc2ncc(Cc3ccccc3)s2)o1,i,61,i,i,i,i
Cc1cc(NC(=O)CSc2nnc3c(C)cc4cc(C)c(C)cc4n23)no1,74.3[fluorescence artefact?],i,i,i,241.0[fluorescence artefact?],i
COc1ccc(-c2nc(-c3ccc(Br)o3)no2)cc1OC,nt,87,60,nt,nt,nt
Cn1ncc2c(Nc3ccc(-c4ccccc4)cc3)ncnc21,nt,60,i,i,nt,nt
O=C(O)c1cccc(S(=O)(=O)Nc2ccc3oc(=O)sc3c2)c1,i,i,i,i,i,52[fluorescence artefact?]
COc1ccc(S(=O)(=O)Nc2ccc(S(=O)(=O)N3CCCCC3)cc2)cc1C,i,nt,nt,-3.3,i,i
C=CCn1c(SC(C)CC)nc(O)cc1=O (configuration not stated),i,nt,nt,-4.5,i,i
Cc1cc(C)c(C#N)c(SC2CCCCC2=O)n1 (configuration not stated),i,i,i,i,i,i
Cc1cccc2cc(C#N)c(SCC(=O)N3CCC(C)CC3)nc12,i,i,i,i,217[fluorescence artefact?],i
COc1cc(OC)cc(-c2nnc(SCC(=O)Nc3cc(C)on3)o2)c1,i,i,i,nt,393[fluorescence artefact?],i
Cc1ccc(CNC(=O)c2cc3c(C)nc4ccccc4c3o2)cc1,57[fluorescence artefact?],nt,nt,nt,i,i
CC(=O)NCCOC(=O)Nc1ccncc1,55,nt,nt,i,i,i
SMILES,ERa coact inh,SF1 activator,RORA act,Pyk2 oligo antag,ERa SRC1 pot,ERb SRC1 inh
CCOC(=O)CNC(=O)CSc1ncnc2c1cnn2-c1ccc(Cl)cc1,i,i,i,i,206,i
COCC(C)n1c(C)cc(C(=O)COC(=O)c2c(NC(C)=O)sc(C)c2C)c1C (configuration not stated),i,i,i,i,542.1[fluorescence artefact?],i
COc1ccc(-c2nc(-c3ccncc3)no2)cc1OC,i,74,68,i,i,i
Nc1nonc1-c1noc(CCCOc2ccc(Cl)cc2Cl)n1,i,i,i,i,i,i
Cn1c(=O)c2sccc2n2c(CCCC(=O)NCc3ccc4c(c3)OCO4)nnc12,nt,i,i,i,nt,nt
CCSc1nnc(-c2ccc(OC)cc2)o1,nt,i,90,i,nt,nt
Cn1c(-c2ccc(C(C)(C)C)cc2)n[nH]c1=S,nt,i,i,i,nt,nt
COc1cccc(-c2nc(-c3ccccn3)no2)c1OC,i,50,i,i,i,i
CCC(Sc1nc2c(cnn2-c2ccccc2)c(=O)[nH]1)C(=O)OC (configuration not stated),i,i,i,nt,i,i
COc1cccc(C(=O)c2c[nH]c(C(=O)NCc3cccs3)c2)c1,nt,nt,nt,i,nt,nt
COC(=O)c1c(-c2ccc3ccccc3c2)csc1NC(=O)Cc1ccc(OC)c(OC)c1,nt,nt,nt,i,nt,nt
CN1CC(c2ccc(Cl)c(Cl)c2)[C@@]2(COc3ccccc3C2=O)[C@@]12C(=O)Nc1ccccc12 (some centres not stated),nt,nt,nt,-3.39,nt,nt
COc1nc(C)ccc1-c1noc(-c2ccco2)n1,i,i,67,i,i,i
CCN(CC)S(=O)(=O)c1ccc(C(=O)N2CCCCC2)cc1,i,nt,nt,i,i,i
CCC(=O)Nc1cnc(NC(=O)c2cccc(F)c2)cc1C,i,i,i,i,i,i
Cc1ccc(-c2nc3s/c(=C\c4ccco4)c(=O)n3n2)cc1,96[fluorescence artefact?],i,i,i,i,58
CCCN(CCC)S(=O)(=O)c1ccc(C(=O)N2CCCc3ccccc32)cc1,i,nt,nt,i,i,i
CCOC(=O)c1ccc(NC(=O)N2CCc3ccccc32)cc1,i,61,i,i,241[fluorescence artefact?],i
CC1=CC(C)C2(CO)COC(c3ccccc3O)C1C2C (configuration not stated),i,nt,nt,i,i,i
COc1cc(C2CC(=O)c3cnc(NC(=O)COc4ccccc4)nc3C2)cc(OC)c1OC (configuration not stated),i,i,i,-3.1,i,i
C=CCn1c(SCC(=O)NCc2ccccc2)nnc1C1CCCCC1,i,nt,nt,i,i,i
O=c1c2cc(-c3ccccc3)sc2ncn1/N=C/c1ccco1,i,i,i,i,i,i
O=C(Nc1ccc(Br)c(Cl)c1)c1ccco1,i,92,76,i,i,i
CCOC(=O)N1CCC(NC(=O)Cn2ncc3ccccc32)CC1,i,i,i,i,i,i
COc1ccc(-c2noc(-c3cccc(Cl)c3)n2)cc1OC,nt,i,i,nt,nt,nt
SMILES,ERa coact inh,SF1 activator,RORA act,Pyk2 oligo antag,ERa SRC1 pot,ERb SRC1 inh
CCCn1c(=O)c2ccccc2n2c(SCc3cc(=O)n4ccsc4n3)nnc12,50,i,i,nt,i,i
CCOC(=O)Cc1csc(NC(=O)COc2ccc(N(C)S(=O)(=O)c3cccs3)cc2)n1,i,i,i,i,i,i
C=C(C)COc1ccc(-c2nc(N)ncc2Oc2ccccc2OCC)c(O)c1,i,i,i,-4.5,i,i
Cc1ccc(C)c2nc(SCC(=O)N3CCCc4ccccc43)c(C#N)cc12,nt,nt,nt,i,nt,nt
CCn1c(SCC(=O)Nc2ccc3c(c2)oc2ccccc23)nnc1-c1ccc(N)cc1,74,nt,nt,i,i,50[fluorescence artefact?]
CCCCn1c(SCc2ccc(C(=O)OC)o2)nc2cc(S(N)(=O)=O)ccc21,i,i,i,i,i,i
O=C1C(C=NCc2ccncc2)=C(O)c2ccccc21,i,nt,nt,i,i,i
